Assay outcomes (PubChem BioAssay)
A selection: hits, their analogues and other compounds. The true share with any hit is near 1.7%.
STEP block = inhibitors of human striatal-enriched phosphatase STEP; P54829; recombinant STEP, OMFP fluorogenic substrate, fluorescence; inhibition, % at 20 µM; 0.25% of 360,000 active;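 active means inhibition at 20 µM, scaled per plate between control wells, above about 37%, limit read from the data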;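 further: 0% = DMSO with enzyme and substrate and 100% = substrate only without enzyme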
Target sequence (P54829 whole entry, looked up): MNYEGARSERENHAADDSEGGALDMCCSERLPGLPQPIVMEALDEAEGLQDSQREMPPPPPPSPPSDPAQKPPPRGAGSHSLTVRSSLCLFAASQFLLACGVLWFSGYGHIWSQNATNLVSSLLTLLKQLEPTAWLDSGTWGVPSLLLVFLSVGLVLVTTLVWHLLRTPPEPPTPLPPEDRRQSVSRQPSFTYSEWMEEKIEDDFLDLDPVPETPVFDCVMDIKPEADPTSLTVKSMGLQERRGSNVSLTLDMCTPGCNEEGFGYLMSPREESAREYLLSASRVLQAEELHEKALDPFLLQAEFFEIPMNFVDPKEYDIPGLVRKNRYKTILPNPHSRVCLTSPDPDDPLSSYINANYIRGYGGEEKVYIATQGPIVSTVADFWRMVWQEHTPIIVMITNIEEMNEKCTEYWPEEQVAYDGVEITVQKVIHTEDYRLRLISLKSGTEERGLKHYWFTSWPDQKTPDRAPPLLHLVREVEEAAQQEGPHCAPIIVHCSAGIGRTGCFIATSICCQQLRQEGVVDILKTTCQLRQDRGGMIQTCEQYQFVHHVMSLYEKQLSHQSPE
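medium = Bis-Tris buffer pH 6.0, 2.5 mM DTT, 0.005% Tween 20 | test system = STEP (striatal-enriched tyrosine phosphatase) enzyme, cell-free | measure = normalized % inhibition | compound dosing = 20 µM, 1% DMSO | also added = 25 µM OMFP | schedule = reaction 20 min, ambient temperature | measured by = fluorescence read at 480 nm ex / 540 nm em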
Scp1 inh = blocks human Scp-1 phosphatase activity | Q9GZU7 | Recombinant Scp1, phosphopeptide, malachite green phosphate absorbance | inhibition, % at 20 µM | 0.88% of 340,000 active | AID 493091;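 active means inhibition above about 50% at 20 µM, limit read from the data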;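 further: plate controls were DMSO wells with enzyme for no effect and wells lacking enzyme for full effect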
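Test system – truncated SCP-1 phosphatase (76-261aa) · Reagent – Phosphorylated 17-residue peptide substrate · Incubation – 45 min room-temperature reaction, 5 min colour, 30 min stabiliser · Detection – colorimetric phosphate reagent with accelerator and stabiliser, absorbance at 630 nm · Measure – % inhibition at 20 µM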
SUMO1-SIM PPI = modulators of human SUMO1-mediated protein-protein interactions; P63165; SUMO1 binding to a labelled peptide, TR-FRET, 1 h; inhibition, % at 20 µM; 0.33% of 360,000 active; in the data active means inhibition above about 37%
Target sequence (P63165 whole entry, looked up): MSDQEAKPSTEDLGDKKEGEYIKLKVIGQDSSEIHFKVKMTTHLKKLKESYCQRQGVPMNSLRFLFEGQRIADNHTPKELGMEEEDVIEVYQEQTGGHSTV
LMPTP inh = blocks human LMPTP phosphatase | inhibition, % at 20 µM | 0.22% of 360,000 active | recombinant LMPTP-A, OMFP fluorogenic substrate, fluorescence intensity;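 active means compounds that cut the enzyme signal by at least half of the control window in the single-dose screen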;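 further: plate controls were DMSO wells with enzyme plus substrate for no effect and substrate without enzyme for full effect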
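Buffer or medium: Bis-Tris pH 6.0, DTT, detergent; Assay system: LMPTP-A enzyme; Quantity: 0.625 nM enzyme; Detection: endpoint fluorescence intensity; Times: 50 min dark incubation at room temperature; Controls: substrate-only low control, DMSO enzyme-plus-substrate high control; Doses: single 20 µM dose; Read-out: percent inhibition versus substrate-only and uninhibited controls; Reagent: 400 µM OMFP.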
DNMT1 block = DNMT1 (human) enzyme inhibition. P26358. DNMT1 molecular beacon, Hinp1I cleavage, fluorescence. inhibition (reported as % activation of signal), % at 10 µM. 0.83% of 360,000 active. AID 588458; in the data active means inhibition above about 50%
DNMT1 interf DR = beacon fluorescence artifact, dose response counter-screen | shares compounds with DNMT1 block | molecular beacon fluorescence, spectral interference counter-screen | IC50, µM | 200 tested, under 10 active; call rule not given here
DNMT1 confirm = confirmation of human DNMT1 inhibitors | AID 602385 | shares compounds with DNMT1 block | 8% of 2,300 active | inhibition, % at 10 µM | DNMT1 molecular beacon HinP1I cleavage, fluorescence;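 active means average inhibition of at least 30% in the single-concentration confirmation test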
Beacon interf = counter-screen for DNMT1 inhibitors: spectral interference. shares compounds with DNMT1 block. DNMT1 molecular beacon spectral interference counterscreen, fluorescence 485/520. activation (fluorescence interference), % at 10 µM. 1% of 2,300 active. AID 602387;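 active means activation of at least 30% at 10 µM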;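 further: DNMT1 catalytic domain with a HinP1I cleavage step and a FAM/dabcyl DNA beacon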
* = called active by the depositor; nt = not tested or not shown; ! = a repeat was not active.

SMILES | STEP block | Scp1 inh | SUMO1-SIM PPI | LMPTP inh | DNMT1 block | DNMT1 confirm | Beacon interf | others
CCOC(=O)N1CCN(Cc2nc(CC3CC3)no2)CC1 | -1 | -5 | 3 | -1 | 82* | 3 | 3
O=C(C=Cc1ccco1)c1cc(Cl)ccc1O | 0 | -8 | -4 | 0 | 15 | nt | nt
C/C(=C\c1ccc(C(=O)O)cc1)c1ccc2c(c1)C(C)(C)CCC2(C)C | -2 | -6 | 11 | -1 | 52* | 21 | 0
CCc1nn(CC(=O)NCCCc2ccccc2)c(=O)c2cc3cc(F)ccc3n12 | 1 | -5 | 5 | 3 | 51* | 0 | -1
O=C(c1ccccc1)N1N=C(c2ccccc2)CC1c1cccs1 (centres undefined) | 1 | -19 | -1 | 5 | 89* | 1 | 4
COc1ccc(NC(=O)CSc2nnc(-c3ccco3)c(-c3ccco3)n2)cc1OC | -2 | 12 | -12 | 1 | -4 | nt | nt
COCCc1ccc(OC2(C)CCN(Cc3cccc(OCOC)c3)C2)cc1 (centres undefined) | 2 | nt | -4 | -2 | -3 | nt | nt
O=C(O)c1ccc2c(c1)S(=O)(=O)c1cc(Cl)ccc1C2=O | 2 | 0 | -21 | 0 | 9 | nt | nt
O=C(CSc1nnc(Nc2ccccc2F)s1)NC1CCS(=O)(=O)C1 (centres undefined) | -5 | 0 | 2 | 0 | 5 | nt | nt
Cc1ccc(C)c(OCC(=O)N/N=C/c2c(C)nn(-c3ccccc3)c2Cl)c1C | 4 | -10 | 1 | -2 | 53* | 0 | 0
COC(=O)c1cc2occc2n1Cc1nc(-c2ccc(Cl)cc2)oc1C | 0 | -10 | 1 | 1 | 1 | nt | nt
O=C(CCN1C(=O)/C(=C/C=C/c2ccccc2)SC1=S)Nc1cccnc1 | 0 | -6 | -8 | 4 | 62* | 0 | 0
COc1ccc(-c2nnc(SCC(=O)NCc3ccco3)n2C)cc1 | 0 | -8 | 2 | 0 | 4 | nt | nt
Oc1ccc(/C=N/Nc2cc(N3CCCC3)nc(N3CCCC3)n2)cc1 | 10 | -12 | 6 | 9 | -8 | nt | nt
O=C(CSc1nnnn1-c1ccccc1)Nc1nsc(-c2ccc(Cl)cc2)n1 | 2 | 0 | 6 | 9 | 71* | 0 | -4
Cc1ccc2oc(-c3ccc(C)c(NC(=O)Cc4cccs4)c3)nc2c1 | -1 | -4 | 4 | -1 | 52* | 2 | 0
CC(C)(C)OC(=O)C[C@H]1C/C=C\C[C@@H](CC(=O)NCCO)C(=O)NCCOC1=O | 1 | 0 | 2 | 5 | 2 | nt | nt
Cc1cc(=O)oc2cc(OCC(=O)N/N=C/c3ccccc3O)ccc12 | 26 | 28 | 28 | 39 | 61* | 1 | -2
O=C(NCCCc1ccccc1)C1CC(=O)N(c2ccc3c(c2)OCCO3)C1 (centres undefined) | 2 | -2 | 2 | 2 | -8 | nt | nt
O=C(C[n+]1cccc2ccccc21)c1ccc([N+](=O)[O-])cc1 | -4 | -3 | -29 | 3 | -3 | nt | nt
CC1Sc2ccc(C(=O)N(CCc3ccccc3)Cc3ccccc3)cc2NC1=O (centres undefined) | 0 | nt | 3 | 2 | 83* | 1 | 7
COc1ccc(Cn2c(-c3ccc(C)cc3)nc3c(c(=O)c4ccccc4n3C)c2=O)cc1 | 2 | 2 | 5 | 11 | 83* | 2 | 4
CC(C)CC(NC(=O)C1CCCCC1)C(=O)NC(C)c1ccccc1 (centres undefined) | 1 | -2 | 2 | -2 | 4 | nt | nt
S=C(Nc1ccccc1Cl)NC1CCN(Cc2ccccc2)CC1 | -2 | -3 | -1 | -1 | -2 | nt | nt
Cc1ccc(C(=O)Nc2cccc(C(F)(F)F)c2)cc1NC(=O)c1cnnc2ccccc12 | 5 | 1 | 3 | 2 | 55*! | 3 | -1
SMILES | STEP block | Scp1 inh | SUMO1-SIM PPI | LMPTP inh | DNMT1 block | DNMT1 confirm | Beacon interf | others
COc1ccc(/C=C/C(=O)NCC(=O)N/N=C(/CCC(=O)O)c2ccccc2)cc1 | -3 | -2 | -7 | 0 | 1 | nt | nt
Cc1ccc(C2(C(F)(F)F)NC(=O)N3CCN=C3S2)cc1 (centres undefined) | 3 | -7 | 35 | -5 | 95* | 4 | 5
O=C1NC(=S)S/C1=C\c1ccc(SCc2ccccc2)o1 | 12 | 31 | 7 | 7 | 82* | 10 | 1
Cc1ccc(S(=O)(=O)N2CCCC2CNC(=O)C(=O)Nc2ccc(F)cc2)cc1 (centres undefined) | 0 | -2 | 0 | 1 | 54* | 2 | 4
C=CCC[C@H](Cc1ccc(F)cc1)C(=O)OC[C@@H](NC(=O)[C@@H](CC=C)CC(=O)N(CCO)Cc1ccccc1)C(C)(C)C | 2 | 1 | -1 | 5 | -13 | nt | nt
COCCNC(=O)C1(C)CCCN(CCSc2ccccc2)C1 (centres undefined) | 0 | nt | -1 | -3 | 5 | nt | nt
COc1ccccc1NC(=O)c1cccc(S(=O)(=O)N2CCOCC2)c1 | 0 | -7 | -3 | 0 | -3 | nt | nt
C=CCn1c(SCC(=O)Nc2ccc(-c3nc4ccc(C)cc4s3)cc2)nnc1-c1ccccc1 | 10 | 61* | 7 | 7 | 74* | 5 | -3
COc1ccccc1CNC(=O)COC(=O)c1cc(C)nc2ccccc12 | -4 | 0 | -15 | 0 | -1 | nt | nt
CCCCCC(=O)Nc1cccc(C2=NOC3(C2)C[C@@H](C(N)=O)N(C(=O)c2ccc(OC)cc2)C3)c1 (some centres undefined) | 0 | 14 | 17 | 0 | 7 | nt | nt
Cc1cnn(-c2cc(N/N=C/c3ccccc3F)ncn2)c1 | 0 | 1 | -2 | -1 | 56* | 3 | -3
CCCCCOc1ccc(/C=c2\sc3nc(=O)c(-c4ccccc4)nn3c2=O)cc1OC | 1 | 2 | 6 | 2 | 5 | nt | nt
COC(=O)[C@@]12C[C@@H](CC(=O)NCc3cccc4ccccc34)C(=O)N(Cc3ccc4c(c3)OCO4)C1=CCC(C)(C)C2 | nt | nt | -5 | 3 | nt | nt | nt
O=C(CCCN1C(=O)/C(=C/c2ccco2)SC1=S)Nc1ccccc1C(=O)O | 48* | 69* | 75* | 19 | 86* | 1 | -2
O=C(c1cc2cc(Cl)ccc2oc1=O)N1CCN(c2ccccn2)CC1 | 1 | 0 | -6 | 1 | 89* | -2 | 2
O=C(Nc1ccc2oc(-c3ccccc3F)nc2c1)c1cncc(Br)c1 | 14 | 47 | 0 | 32 | 62* | 2 | 2
